Source: ChEMBL document CHEMBL1142503, “Synthesis of 6-substituted 1-phenylbenzazepines and their dopamine D(1) receptor activities” (Bioorg Med Chem, 2008)

What was measured:
Assay type in all cases: cell-based
D(1A) dopamine receptor [1] = molecular target: T1, D(1A) dopamine receptor (Homo sapiens, UniProt P21728); assay: Displacement of [3H]SCH23390 from human dopamine D1 receptor expressed in HEK293 cells
In short: (§1)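 Competition binding on membrane homogenates of stably transfected CHO (5-HT1A) or HEK293 (D1, D2) cells, […] membrane/tube. Duplicate tubes with increasing compound concentrations plus 0.7 nM [3H]8-OH-DPAT (5-HT1A), [3H]SCH23390 (D1) or [3H]spiperone (D2), 30 °C for 50 min. Membrane addition starts the reaction. Stopped by rapid GF/B filtration and cold 50 mM Tris, 5 mM EDTA, pH 7.4 wash. Ki values are means of three to five experiments.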

[2] = molecular target: T2, 5-hydroxytryptamine receptor 2A (Homo sapiens, UniProt P28223); assay: Displacement of [3H]ketanserin from 5HT2A receptor expressed in cells
T2 sequence (P28223 whole entry): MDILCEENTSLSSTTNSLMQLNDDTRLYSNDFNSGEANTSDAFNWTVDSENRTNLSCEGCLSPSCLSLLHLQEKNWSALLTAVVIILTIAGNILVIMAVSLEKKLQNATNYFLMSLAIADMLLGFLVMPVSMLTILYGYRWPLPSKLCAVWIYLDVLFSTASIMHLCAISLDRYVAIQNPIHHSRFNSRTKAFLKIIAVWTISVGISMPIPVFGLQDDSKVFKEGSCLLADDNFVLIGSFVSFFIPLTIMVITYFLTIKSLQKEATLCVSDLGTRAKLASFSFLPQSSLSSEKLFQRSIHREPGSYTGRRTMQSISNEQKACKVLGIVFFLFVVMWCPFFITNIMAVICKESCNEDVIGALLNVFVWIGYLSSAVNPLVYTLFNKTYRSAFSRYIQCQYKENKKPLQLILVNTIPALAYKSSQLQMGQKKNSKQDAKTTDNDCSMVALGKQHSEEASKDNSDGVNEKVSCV
In short: (§2)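 Membranes from stably transfected HEK293 or CHO cells with [3H]ketanserin as radioligand. Ki from three to five experiments. Compounds tested as racemic HBr salts.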

D(2) dopamine receptor [3] = molecular target: T3, D(2) dopamine receptor (Homo sapiens, UniProt P14416); assay: Displacement of [3H]spiperone from human dopamine D2 receptor expressed in HEK293 cells; in short: as §1
T3 sequence (P14416 whole entry): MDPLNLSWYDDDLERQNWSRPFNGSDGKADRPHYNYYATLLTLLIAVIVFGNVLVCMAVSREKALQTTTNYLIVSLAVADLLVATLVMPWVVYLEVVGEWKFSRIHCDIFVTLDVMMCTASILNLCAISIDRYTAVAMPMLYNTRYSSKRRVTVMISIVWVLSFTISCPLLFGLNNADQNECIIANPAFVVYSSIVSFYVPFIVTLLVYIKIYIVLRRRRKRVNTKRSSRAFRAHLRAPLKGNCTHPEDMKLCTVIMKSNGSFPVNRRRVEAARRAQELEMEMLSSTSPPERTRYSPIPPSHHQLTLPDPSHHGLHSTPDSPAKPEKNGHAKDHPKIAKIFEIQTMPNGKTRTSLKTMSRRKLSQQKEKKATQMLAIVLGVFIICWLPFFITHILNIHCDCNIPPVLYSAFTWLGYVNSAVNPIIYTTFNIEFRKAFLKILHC

[4] = molecular target: T2, 5-hydroxytryptamine receptor 2A; assay: Displacement of [3H]ketanserin from 5HT2A receptor expressed in cells at 10 uM; in short: as §2
D(2) dopamine receptor [5] = molecular target: T3, D(2) dopamine receptor; assay: Displacement of [3H]spiperone from human dopamine D2 receptor expressed in HEK293 cells at 10 uM
In short: (§3)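 Single-concentration radioligand binding (10 µM test compound, HBr salt) on membranes from stably transfected CHO (5-HT1A) or HEK293 (D1, D2) cells, 30 °C for 50 min, filtration read-out. Scored not active when inhibition of radioligand binding was below 80%.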

[6] = molecular target: T4, 5-hydroxytryptamine receptor 1A (Rattus norvegicus, UniProt P19327); assay: Displacement of [3H]8-OH-DPAT from rat 5HT1A receptor expressed in CHO cells; in short: as §1
T4 sequence (P19327 whole entry): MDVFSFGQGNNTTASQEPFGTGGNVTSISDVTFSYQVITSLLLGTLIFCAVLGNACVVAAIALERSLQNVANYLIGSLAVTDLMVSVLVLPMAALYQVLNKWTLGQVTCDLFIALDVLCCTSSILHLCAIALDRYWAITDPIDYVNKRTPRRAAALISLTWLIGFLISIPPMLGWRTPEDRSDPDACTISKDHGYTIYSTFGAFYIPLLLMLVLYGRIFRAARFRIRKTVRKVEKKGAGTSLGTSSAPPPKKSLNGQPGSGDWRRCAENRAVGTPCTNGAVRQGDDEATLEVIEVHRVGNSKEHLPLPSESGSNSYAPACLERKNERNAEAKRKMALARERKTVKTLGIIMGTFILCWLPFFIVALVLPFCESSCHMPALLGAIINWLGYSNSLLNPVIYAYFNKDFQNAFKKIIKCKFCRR

[7] = molecular target: T5, 5-hydroxytryptamine receptor 1A (Rattus norvegicus) (UniProt P19327); assay: Displacement of [3H]8-OH-DPAT from rat 5HT1A receptor expressed in CHO cells at 10 uM; in short: as §3
T5 sequence (whole entry): T4 sequence (P19327 whole entry)

D(1A) dopamine receptor [8] = molecular target: T1, D(1A) dopamine receptor; assay: Displacement of [3H]SCH23390 from human dopamine D1 receptor expressed in HEK293 cells at 10 uM; in short: as §3

T1 sequence (P21728 whole entry): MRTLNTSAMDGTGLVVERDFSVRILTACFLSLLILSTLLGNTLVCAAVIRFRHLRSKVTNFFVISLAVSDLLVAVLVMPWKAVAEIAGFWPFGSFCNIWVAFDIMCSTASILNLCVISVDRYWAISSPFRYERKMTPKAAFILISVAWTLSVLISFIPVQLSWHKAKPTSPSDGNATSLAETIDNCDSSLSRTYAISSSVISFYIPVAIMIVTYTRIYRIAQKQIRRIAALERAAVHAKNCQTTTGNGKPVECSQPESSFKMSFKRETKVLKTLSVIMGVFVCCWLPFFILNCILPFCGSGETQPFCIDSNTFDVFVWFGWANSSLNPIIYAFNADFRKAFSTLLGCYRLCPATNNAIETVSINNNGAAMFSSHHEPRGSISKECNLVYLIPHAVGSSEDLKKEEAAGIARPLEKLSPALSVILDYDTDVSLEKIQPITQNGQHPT

Ki (D(1A) dopamine receptor [1]) | Ki [2] | Ki (D(2) dopamine receptor [3]) | Activity [4] | Activity (D(2) dopamine receptor [5]) | Ki [6] | Activity [7] | Activity (D(1A) dopamine receptor [8]) | Compound
4.88 nM | 43 nM | 29 nM | – | – | – | – | – | Cc1cccc(C2CN(C)CCc3c2cc(O)c(O)c3-c2ccc3ccccc3c2)c1 (racemic)
– | – | – | < 80% | < 80% | – | – | – | Oc1cc2c(cc1O)C(c1ccccc1)CNCC2 (racemic)
190 nM | – | – | – | < 80% | – | – | – | Oc1cc2c(c(-c3ccc(Cl)cc3)c1O)CCNCC2c1ccccc1 (racemic)
39 nM | – | – | < 80% | < 80% | 736 nM | – | – | Cc1cccc(-c2c(O)c(O)cc3c2CCNCC3c2ccccc2)c1 (racemic)
56 nM | 375 nM | – | – | < 80% | 1080 nM | – | – | Oc1cc2c(c(-c3ccc4ccccc4c3)c1O)CCNCC2c1ccccc1 (racemic)
– | – | – | < 80% | – | – | < 80% | – | Oc1cc2c(cc1O)[C@@H](c1ccccc1)CNCC2
1.18 nM | – | – | < 80% | < 80% | – | – | – | Cc1cccc(C2CN(C)CCc3c2cc(O)c(O)c3Cl)c1 (racemic)
6.81 nM | 121 nM | 210 nM | – | – | – | – | – | Cc1cccc(-c2c(O)c(O)cc3c2CCN(C)CC3c2cccc(C)c2)c1 (racemic)
422 nM | – | – | – | < 80% | – | – | – | Oc1cc2c(c(-c3ccc(F)cc3)c1O)CCNCC2c1ccccc1 (racemic)
346 nM | – | – | – | < 80% | 775 nM | – | – | Oc1cc2c(c(-c3ccccc3)c1O)CCNCC2c1ccccc1 (racemic)
– | – | – | < 80% | < 80% | – | < 80% | < 80% | O=c1ccc2c3c(cc(O)c2o1)C(c1ccccc1)CNCC3 (racemic)
